# Assay results: publication PMC4358770 (Journal of medicinal chemistry, 2010)
# Columns and labels:
# NTPDase2 = biological target: T1, NTPDase2 (Homo sapiens, UniProt Q9Y5L3); assay: NTPDase2 hydrolysis assay; type: in vitro ADME; conditions: 100 μM ATP (100% reference)
# T1 sequence (Q9Y5L3 1-495): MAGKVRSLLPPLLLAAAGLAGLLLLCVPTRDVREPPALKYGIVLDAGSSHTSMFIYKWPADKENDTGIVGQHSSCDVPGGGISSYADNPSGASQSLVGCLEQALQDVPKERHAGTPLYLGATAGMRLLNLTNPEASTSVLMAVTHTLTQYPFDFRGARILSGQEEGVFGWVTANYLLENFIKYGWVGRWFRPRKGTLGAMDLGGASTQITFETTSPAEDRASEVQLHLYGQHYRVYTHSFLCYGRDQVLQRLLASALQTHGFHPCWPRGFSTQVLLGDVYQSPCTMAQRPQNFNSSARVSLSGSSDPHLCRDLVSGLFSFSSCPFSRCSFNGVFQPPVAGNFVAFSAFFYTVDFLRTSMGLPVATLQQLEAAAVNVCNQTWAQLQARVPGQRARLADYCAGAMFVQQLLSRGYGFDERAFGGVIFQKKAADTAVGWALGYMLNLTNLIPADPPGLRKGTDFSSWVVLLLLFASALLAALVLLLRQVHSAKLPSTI
# How it was run: (§1)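 Enzymes were transiently expressed in COS-7 cells. Crude protein extracts were made by sonication, 300g clearing at 4 °C and storage at −80 °C, with protein measured by Bradford. Extract was preincubated 3 min at 37 °C in Tris-Ringer buffer, pH 7.4. […] Activity of untransfected-cell extract was subtracted.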
# NTPDase3 = biological target: T2, NTPDase3 (Homo sapiens, UniProt O75355); assay: NTPDase3 hydrolysis assay; type: in vitro ADME; conditions: 100 μM ATP (100% reference)
# T2 sequence (O75355 1-529): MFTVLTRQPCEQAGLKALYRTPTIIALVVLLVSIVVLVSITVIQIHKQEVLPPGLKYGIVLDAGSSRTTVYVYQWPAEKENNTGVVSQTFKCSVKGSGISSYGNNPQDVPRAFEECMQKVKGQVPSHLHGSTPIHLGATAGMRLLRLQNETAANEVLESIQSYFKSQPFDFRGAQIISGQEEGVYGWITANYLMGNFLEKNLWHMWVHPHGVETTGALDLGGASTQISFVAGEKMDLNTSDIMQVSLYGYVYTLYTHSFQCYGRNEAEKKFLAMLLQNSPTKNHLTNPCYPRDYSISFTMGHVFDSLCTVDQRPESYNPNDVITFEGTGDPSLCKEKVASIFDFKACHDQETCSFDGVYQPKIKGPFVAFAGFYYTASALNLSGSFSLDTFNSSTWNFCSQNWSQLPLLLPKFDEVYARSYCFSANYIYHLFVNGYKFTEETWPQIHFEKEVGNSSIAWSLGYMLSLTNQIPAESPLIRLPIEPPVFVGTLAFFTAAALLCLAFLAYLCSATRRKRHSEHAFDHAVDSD
# How it was run: as §1
# NTPDase8 = biological target: T3, NTPDase8 (Homo sapiens, UniProt Q5MY95); assay: NTPDase8 hydrolysis assay; type: in vitro ADME; conditions: 100 μM ATP (100% reference)
# T3 sequence (Q5MY95 1-495): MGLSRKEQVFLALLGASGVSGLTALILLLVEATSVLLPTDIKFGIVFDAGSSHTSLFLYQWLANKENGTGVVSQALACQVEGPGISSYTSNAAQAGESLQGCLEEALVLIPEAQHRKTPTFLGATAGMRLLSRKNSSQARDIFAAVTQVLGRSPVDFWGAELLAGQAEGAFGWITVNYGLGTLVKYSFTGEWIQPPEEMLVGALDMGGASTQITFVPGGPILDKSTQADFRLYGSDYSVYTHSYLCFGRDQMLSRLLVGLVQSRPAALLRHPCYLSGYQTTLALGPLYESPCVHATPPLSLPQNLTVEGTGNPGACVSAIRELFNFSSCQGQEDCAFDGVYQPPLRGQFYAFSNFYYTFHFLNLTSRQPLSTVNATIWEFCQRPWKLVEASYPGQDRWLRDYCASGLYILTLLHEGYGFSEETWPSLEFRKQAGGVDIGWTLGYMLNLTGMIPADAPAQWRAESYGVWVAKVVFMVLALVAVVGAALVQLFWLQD
# How it was run: as §1
# human NPP1 = biological target: T4, human NPP1 (Homo sapiens, UniProt P22413); assay: NPP1 hydrolysis assay; type: in vitro ADME; conditions: 100 μM ATP (100% reference)
# T4 sequence (P22413 1-925): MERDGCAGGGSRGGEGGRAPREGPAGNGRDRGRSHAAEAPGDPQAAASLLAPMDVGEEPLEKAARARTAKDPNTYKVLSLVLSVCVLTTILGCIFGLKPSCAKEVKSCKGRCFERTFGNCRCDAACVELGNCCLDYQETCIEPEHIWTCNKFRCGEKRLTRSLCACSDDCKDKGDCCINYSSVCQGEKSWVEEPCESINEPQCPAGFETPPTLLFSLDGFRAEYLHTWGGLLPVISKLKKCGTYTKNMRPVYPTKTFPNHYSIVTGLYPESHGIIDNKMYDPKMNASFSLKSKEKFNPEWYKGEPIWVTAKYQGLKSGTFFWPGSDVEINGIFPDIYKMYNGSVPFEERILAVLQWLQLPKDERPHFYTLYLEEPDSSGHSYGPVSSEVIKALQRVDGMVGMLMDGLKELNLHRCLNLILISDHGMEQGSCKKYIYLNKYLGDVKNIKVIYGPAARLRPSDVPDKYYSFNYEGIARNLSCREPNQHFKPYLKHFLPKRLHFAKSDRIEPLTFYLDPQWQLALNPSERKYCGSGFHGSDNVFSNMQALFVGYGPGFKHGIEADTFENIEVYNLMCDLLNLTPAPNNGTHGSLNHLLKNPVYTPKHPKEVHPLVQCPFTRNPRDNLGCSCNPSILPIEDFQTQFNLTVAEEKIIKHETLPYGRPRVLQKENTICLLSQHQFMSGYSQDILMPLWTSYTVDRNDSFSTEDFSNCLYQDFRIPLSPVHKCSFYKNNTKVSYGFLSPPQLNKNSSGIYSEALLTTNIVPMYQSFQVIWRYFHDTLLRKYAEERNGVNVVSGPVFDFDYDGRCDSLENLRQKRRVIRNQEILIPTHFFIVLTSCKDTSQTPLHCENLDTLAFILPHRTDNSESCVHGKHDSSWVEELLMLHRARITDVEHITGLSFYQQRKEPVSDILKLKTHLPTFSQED
# [1] = pKa and ionization of the terminal phosphate/phosphonate; type: physicochemical; conditions: pH 7.4, terminal phosphate/phosphonate
# [2] = cited from earlier work
# rabbit IOP = conditions: topically applied to New Zealand white rabbits; cited from earlier work
# alkaline phosphatase = alkaline phosphatase (Bos taurus, UniProt P19111); assay: Hydrolysis by alkaline phosphatase; conditions: bovine, calf intestine alkaline phosphatase, pH 9.8
# Chain of alkaline phosphatase (P19111 20-533): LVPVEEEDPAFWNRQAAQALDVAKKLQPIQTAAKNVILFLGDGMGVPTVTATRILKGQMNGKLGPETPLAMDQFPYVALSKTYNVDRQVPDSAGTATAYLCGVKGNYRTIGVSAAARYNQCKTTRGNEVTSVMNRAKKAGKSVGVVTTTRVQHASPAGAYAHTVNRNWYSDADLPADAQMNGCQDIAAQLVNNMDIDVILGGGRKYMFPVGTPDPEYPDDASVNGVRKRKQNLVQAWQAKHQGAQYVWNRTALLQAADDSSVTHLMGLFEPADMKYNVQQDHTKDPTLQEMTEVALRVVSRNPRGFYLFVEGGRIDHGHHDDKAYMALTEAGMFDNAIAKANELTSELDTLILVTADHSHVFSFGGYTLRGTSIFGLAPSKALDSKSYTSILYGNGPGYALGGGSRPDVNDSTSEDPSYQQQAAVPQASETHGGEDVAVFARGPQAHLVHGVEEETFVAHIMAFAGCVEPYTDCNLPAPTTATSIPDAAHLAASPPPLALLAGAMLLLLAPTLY
# [3] = biological target: calf intestine alkaline phosphatase (Bos taurus, UniProt P19111); assay: Hydrolysis by alkaline phosphatase; conditions: 0.2 mg analogue/77.5 μL, 12.5 units of AP, 37 °C, 3 h
# Chain of calf intestine alkaline phosphatase (P19111 20-533): as above
smiles,measurement,setting,value
Nc1ncnc2c1ncn2[C@@H]1O[C@H](COP(=O)(O)OP(=O)(O)OP(=O)(O)O)[C@@H](O)[C@H]1O [ATP],hydrolysis rate by NTPDase2,NTPDase2,1006 ± 60 nmol Pi·min^−1·mg protein^−1
same,hydrolysis rate by NTPDase3,NTPDase3,533 ± 42 nmol Pi·min^−1·mg protein^−1
same,hydrolysis rate by NTPDase8,NTPDase8,229 ± 20 nmol Pi·min^−1·mg protein^−1
same,hydrolysis rate by NPP1,human NPP1,619 nmol nucl·min^−1·mg protein^−1
same,fraction ionized at physiological pH,[1],91%
same,t1/2 in human blood serum,[2],3.6 h
same,effect on IOP (increase or reduction),rabbit IOP,reduced
same,half-life at 2.58 mg/mL,alkaline phosphatase,84 min
same,degradation by alkaline phosphatase after 3 h,[3],96%
